Reference: ChEMBL document CHEMBL4364267, “Hydrogen sulfide donating ent-kaurane and spirolactone-type 6,7-seco-ent-kaurane derivatives: Design, synthesis and antiproliferative properties” (Eur J Med Chem, 2019)
Active and inactive are the calls of the source. The calls are words filed in the database; no cut-off is given here.

What was measured:
[1] = system: SGC-7901; test: Antiproliferative activity against human SGC7901 cells assessed as reduction in cell viability after 72 hrs by MTT assay; format: functional, cell-based; settings: SGC-7901, 72 h
Method in brief: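 MTT assay over 72 h, compounds at 64, 16, 4, 1, 0.25, 0.0625 and 0.015625 μM. MTT solution (5 mg/mL) and DMSO added afterwards, 10 min at room temperature, absorbance read at 490 nm. IC50 calculated as the mean ± SD of three independent experiments.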

[2] = system: Bel-7402; test: Cell cycle arrest in human Bel7402 cells assessed as accumulation of cells at G1 phase at 0.45 uM after 48 hrs by propidium iodide/RNase staining based flow cytometric analysis (reference value: 30.95%); format: functional
[3] = system: Bel-7402; test: Cell cycle arrest in human Bel7402 cells assessed as accumulation of cells at G2 phase at 0.45 uM after 48 hrs by propidium iodide/RNase staining based flow cytometric analysis (reference value: 29.97%); format: functional
[4] = system: Bel-7402; test: Cell cycle arrest in human Bel7402 cells assessed as accumulation of cells at G1 phase at 0.90 uM after 48 hrs by propidium iodide/RNase staining based flow cytometric analysis (reference value: 30.95%); format: functional
[5] = system: Bel-7402; test: Cell cycle arrest in human Bel7402 cells assessed as accumulation of cells at G1 phase at 1.80 uM after 48 hrs by propidium iodide/RNase staining based flow cytometric analysis (reference value: 30.95%); format: functional
[6] = system: Bel-7402; test: Cell cycle arrest in human Bel7402 cells assessed as accumulation of cells at S phase at 1.80 uM after 48 hrs by propidium iodide/RNase staining based flow cytometric analysis (reference value: 39.09%); format: functional
[7] = system: Bel-7402; test: Induction of morphological changes in human Bel7402 cells assessed as nuclear fragmentation at 0.45 to 1.80 uM after 48 hrs by Hoechst 33258 staining-based fluorescent microscopic analysis; format: functional, cell-based
Method in brief: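 Bel-7402 cells cultured 24 h in 6-well plates at 37 °C, then exposed 48 h to 0, 0.45, 0.90 or 1.80 μM. Harvested by mild trypsinization and washed twice with PBS. Stained with Hoechst 33258 (2 mg/mL) for 15 min at room temperature in the dark, washed, and viewed by fluorescence microscopy.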

[8] = system: Bel-7402; test: Induction of apoptosis in human Bel7402 cells assessed as viable cells at 0.45 uM after 48 hrs by Annexin V-FITC/propidium iodide staining based flow cytometry (reference value: 97.22%); format: functional; settings: Bel-7402, 48 h, read-out: Activity
Method in brief: (§1)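 Bel-7402 cells in 6-well plates treated with 0, 0.45, 0.90 or 1.80 μM, washed twice with PBS and resuspended in annexin V binding buffer. Stained with annexin V-FITC and PI for 15 min at room temperature in the dark, then analysed by flow cytometry. Methods state 24 h exposure; the figure legend states 48 h.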

[9] = system: Bel-7402; test: Induction of apoptosis in human Bel7402 cells assessed as late apoptotic cells at 0.45 uM after 48 hrs by Annexin V-FITC/propidium iodide staining based flow cytometry (reference value: 0.68%); format: functional; method in brief: as §1
[10] = system: Bel-7402; test: Induction of apoptosis in human Bel7402 cells assessed as necrotic cells at 0.45 uM after 48 hrs by Annexin V-FITC/propidium iodide staining based flow cytometry (reference value: 0.01%); format: functional; method in brief: as §1
[11] = system: Bel-7402; test: Induction of apoptosis in human Bel7402 cells assessed as early apoptotic cells at 0.90 uM after 48 hrs by Annexin V-FITC/propidium iodide staining based flow cytometry (reference value: 2.09%); format: functional; method in brief: as §1
[12] = system: Bel-7402; test: Induction of apoptosis in human Bel7402 cells assessed as late apoptotic cells at 0.90 uM after 48 hrs by Annexin V-FITC/propidium iodide staining based flow cytometry (reference value: 0.68%); format: functional; method in brief: as §1
[13] = system: Bel-7402; test: Induction of apoptosis in human Bel7402 cells assessed as viable cells at 1.80 uM after 48 hrs by Annexin V-FITC/propidium iodide staining based flow cytometry (reference value: 97.22%); format: functional; settings: Bel-7402, 48 h, read-out: Activity; method in brief: as §1
[14] = system: Bel-7402; test: Induction of apoptosis in human Bel7402 cells assessed as early apoptotic cells at 1.80 uM after 48 hrs by Annexin V-FITC/propidium iodide staining based flow cytometry (reference value: 2.09%); format: functional; method in brief: as §1
[15] = system: Bel-7402; test: Induction of apoptosis in human Bel7402 cells assessed as late apoptotic cells at 1.80 uM after 48 hrs by Annexin V-FITC/propidium iodide staining based flow cytometry (reference value: 0.68%); format: functional; method in brief: as §1
[16] = system: Bel-7402; test: Induction of apoptosis in human Bel7402 cells after 48 hrs by Annexin V-FITC/propidium iodide staining based assay; format: functional, cell-based; method in brief: as §1
[17] = system: Bel-7402; test: Induction of mitochondrial membrane potential loss in human Bel7402 cells assessed as cell population with mitochondrial membrane potential collapse at 0.45 uM after 48 hrs by JC1 staining-based flow cytometry analysis (reference value: 1.28%); format: functional
Method in brief: (§2)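 Bel-7402 cells in 6-well plates exposed for 48 h to 0, 0.45, 0.90 or 1.80 μM, DMSO as vehicle. Washed with PBS and stained with JC-1 at room temperature in the dark. Cells with collapsed membrane potential counted by flow cytometry.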

[18] = system: Bel-7402; test: Induction of mitochondrial membrane potential loss in human Bel7402 cells assessed as cell population with intact mitochondrial membrane potential at 0.90 uM after 48 hrs by JC1 staining-based flow cytometry analysis (reference value: 98.67%); format: functional; method in brief: as §2
[19] = system: Bel-7402; test: Induction of mitochondrial membrane potential loss in human Bel7402 cells assessed as cell population with mitochondrial membrane potential collapse at 0.90 uM after 48 hrs by JC1 staining-based flow cytometry analysis (reference value: 1.28%); format: functional; method in brief: as §2
[20] = system: Bel-7402; test: Induction of mitochondrial membrane potential depolarization in human Bel7402 cells after 48 hrs by JC1 staining-based flow cytometry analysis; format: functional, cell-based; method in brief: as §2
[21] = system: Bel-7402; test: Induction of apoptosis in human Bel7402 cells assessed as increase in cytochrome C expression at 0.90 to 1.80 uM after 48 hrs by Western blot analysis; format: functional, cell-based
[22] = system: Bel-7402; test: Induction of apoptosis in human Bel7402 cells assessed as increase in cleaved PARP expression at 0.45 to 1.80 uM after 48 hrs by Western blot analysis; format: functional, cell-based
[23] = system: Bel-7402; test: Induction of apoptosis in human Bel7402 cells assessed as reduction in PARP expression at 0.45 to 1.80 uM after 48 hrs by Western blot analysis; format: functional, cell-based

IC50 [1]: 4.36 µM
SMILES: C=C1C(=O)[C@@]23C(=O)OC[C@]4(C(=O)CCC(C)(C)[C@H]4C=O)[C@@H]2CC[C@@H]1[C@H]3OC(=O)CCCC(=O)Oc1ccc(-c2cc(=S)ss2)cc1
Activity [2]: 37.37%
Activity [3]: 22.21%
Activity [4]: 42.3%
Activity [5]: 49.56%
Activity [6]: 34.52%
Activity [7]: Active
viability at 0.45 µM [8]: 82.2%
Activity [9]: 7.73%
Activity [10]: 0.11%
Activity [11]: 15.17%
Activity [12]: 12.3%
viability at 1.8 µM [13]: 43.6%
Activity [14]: 18.68%
Activity [15]: 36.64%
Activity [16]: Dose-dependent effect
Activity [17]: 18.48%
Activity [18]: 69.04%
Activity [19]: 30.96%
Activity [20]: Dose-dependent effect
Activity [21]: Active
Activity [22]: Active
Activity [23]: Active
